Measurements as given in ChEMBL document CHEMBL1146041, “Synthesis and SAR of pyrrolotriazine-4-one based Eg5 inhibitors” (Bioorg Med Chem Lett, 2006).

Tests used:
Assay type in all cases: ADME, organism-based
Parameters in all cases: dose 10 mg/kg
[1] = Mean residence time in mouse at 10 mg/kg; details: in vivo
Method in brief: (§1)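 Mice (n = 3) dosed at 10 mg/kg in 50% PEG400/50% water; pharmacokinetic parameters given as mean ± deviation.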

[2] = Clearance in mouse at 10 mg/kg; details: in vivo; method in brief: as §1
[3] = Half life in mouse at 10 mg/kg; details: in vivo; method in brief: as §1
[4] = Volume of distribution in mouse at 10 mg/kg; details: in vivo, read-out: Vdss; method in brief: as §1

An MRT [1] of 6.5 h, a clearance [2] of 16 mL/min/kg and a half-life [3] of 4.5 h were found for `Cc1ccc(C(=O)N(CCCN)C(c2nn3c(Cl)ccc3c(=O)n2Cc2ccccc2)C2CC2)cc1` (centres undefined) in this work. It also gave a Vd [4] of 5.9 L/kg.
